{
  "source": "ChEMBL document CHEMBL5724801",
  "about": "“EUbOPEN Chemogenomics Library - Multiplex” (2024)",
  "key": {"Fibroblast": {"tested_on": "Fibroblast", "assay": "Multiplex assay against human fibroblast", "assay_type": "toxicity, cell-based", "how_it_was_run": "(§1)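 Tubulin, mitochondrial-mass and membrane-permeability phenotypes are per cents of healthy-nucleus cells. Cells were gated by CellPathfinder machine learning into Hoechst high-intensity objects or normal cells, normal cells into healthy, pyknosed or fragmented nuclei, and pyknosed cells into mitotic or apoptotic. Before that, live cells stained at seeding with Hoechst33342, BioTracker Green Microtubule Cytoskeleton Dye, MitoTracker Red and Annexin V Alexa Fluor 680 were imaged on a CQ1 microscope at 37°C and 5% CO2 after compound addition.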"}, "HEK-293T": {"tested_on": "HEK-293T", "assay": "Multiplex assay against HEK293T", "assay_type": "toxicity, cell-based", "settings": "human", "how_it_was_run": "as §1"}, "[1]": {"settings": "12 h, 1 µM, compound concentration 1 uM"}, "[2]": {"settings": "12 h, 10 µM, compound concentration 10 uM"}, "[3]": {"settings": "24 h, 1 µM, compound concentration 1 uM"}, "[4]": {"settings": "24 h, 10 µM, compound concentration 10 uM"}, "[5]": {"settings": "48 h, 1 µM, compound concentration 1 uM"}, "[6]": {"settings": "48 h, 10 µM, compound concentration 10 uM"}},
  "note": "Values joined by “and” are separate entries in the source; they are usually repeats but may differ in a detail not shown here. Identical values can stand only once.",
  "data": [
    {"molecule": "COc1ccccc1N1CCN(C[C@@H](C(=O)NC(C)(C)C)c2ccccc2)CC1.Cl.Cl", "values": [
      {"measurement": "Population Apoptotic (%)", "setting": "Fibroblast; [1]", "result": "43% and 40%"},
      {"measurement": "Population Fragmented Nuclei (%)", "setting": "Fibroblast; [1]", "result": "12% and 25%"},
      {"measurement": "Population Healthy Nuclei (%)", "setting": "Fibroblast; [1]", "result": "70% and 43%"},
      {"measurement": "Population Hoechst High Intensity Objects (%)", "setting": "Fibroblast; [1]", "result": "2% and 5%"},
      {"measurement": "Population Membrane Permeable-Phenotype (%)", "setting": "Fibroblast; [1]", "result": 0, "unit": "%"},
      {"measurement": "Population Mitochondria Different-Phenotype (%)", "setting": "Fibroblast; [1]", "result": "8% and 4%"},
      {"measurement": "Population Mitotic Cells (%)", "setting": "Fibroblast; [1]", "result": "56% and 60%"},
      {"measurement": "Population Normal (%)", "setting": "Fibroblast; [1]", "result": "97% and 94%"},
      {"measurement": "Population Pyknosed Nuclei (%)", "setting": "Fibroblast; [1]", "result": "16% and 30%"},
      {"measurement": "Population Tubulin-Different-Phenotype (%)", "setting": "Fibroblast; [1]", "result": "37% and 43%"},
      {"measurement": "Total Cell Count", "setting": "Fibroblast; [1]", "result": "141 and 155"},
      {"measurement": "Population Apoptotic (%)", "setting": "Fibroblast; [2]", "result": "50% and 48%"},
      {"measurement": "Population Fragmented Nuclei (%)", "setting": "Fibroblast; [2]", "result": "20% and 32%"},
      {"measurement": "Population Healthy Nuclei (%)", "setting": "Fibroblast; [2]", "result": "59% and 42%"},
      {"measurement": "Population Hoechst High Intensity Objects (%)", "setting": "Fibroblast; [2]", "result": 5, "unit": "%"},
      {"measurement": "Population Membrane Permeable-Phenotype (%)", "setting": "Fibroblast; [2]", "result": "1% and 6%"},
      {"measurement": "Population Mitochondria Different-Phenotype (%)", "setting": "Fibroblast; [2]", "result": "20% and 12%"},
      {"measurement": "Population Mitotic Cells (%)", "setting": "Fibroblast; [2]", "result": "50% and 51%"},
      {"measurement": "Population Normal (%)", "setting": "Fibroblast; [2]", "result": 94, "unit": "%"},
      {"measurement": "Population Pyknosed Nuclei (%)", "setting": "Fibroblast; [2]", "result": "20% and 24%"},
      {"measurement": "Population Tubulin-Different-Phenotype (%)", "setting": "Fibroblast; [2]", "result": "66% and 70%"},
      {"measurement": "Total Cell Count", "setting": "Fibroblast; [2]", "result": "134 and 116"},
      {"measurement": "Population Apoptotic (%)", "setting": "Fibroblast; [3]", "result": 50, "unit": "%"},
      {"measurement": "Population Fragmented Nuclei (%)", "setting": "Fibroblast; [3]", "result": "12% and 24%"},
      {"measurement": "Population Healthy Nuclei (%)", "setting": "Fibroblast; [3]", "result": "73% and 55%"},
      {"measurement": "Population Hoechst High Intensity Objects (%)", "setting": "Fibroblast; [3]", "result": "2% and 3%"},
      {"measurement": "Population Membrane Permeable-Phenotype (%)", "setting": "Fibroblast; [3]", "result": "0% and 8%"},
      {"measurement": "Population Mitotic Cells (%)", "setting": "Fibroblast; [3]", "result": 50, "unit": "%"},
      {"measurement": "Population Normal (%)", "setting": "Fibroblast; [3]", "result": "97% and 96%"},
      {"measurement": "Population Pyknosed Nuclei (%)", "setting": "Fibroblast; [3]", "result": "14% and 19%"},
      {"measurement": "Population Tubulin-Different-Phenotype (%)", "setting": "Fibroblast; [3]", "result": "32% and 50%"},
      {"measurement": "Total Cell Count", "setting": "Fibroblast; [3]", "result": "143 and 151"},
      {"measurement": "Population Apoptotic (%)", "setting": "Fibroblast; [4]", "result": "83% and 40%"},
      {"measurement": "Population Fragmented Nuclei (%)", "setting": "Fibroblast; [4]", "result": "19% and 39%"},
      {"measurement": "Population Healthy Nuclei (%)", "setting": "Fibroblast; [4]", "result": "65% and 41%"},
      {"measurement": "Population Hoechst High Intensity Objects (%)", "setting": "Fibroblast; [4]", "result": "8% and 3%"},
      {"measurement": "Population Membrane Permeable-Phenotype (%)", "setting": "Fibroblast; [4]", "result": "0% and 8%"},
      {"measurement": "Population Normal (%)", "setting": "Fibroblast; [4]", "result": "91% and 96%"},
      {"measurement": "Population Pyknosed Nuclei (%)", "setting": "Fibroblast; [4]", "result": "14% and 19%"},
      {"measurement": "Population Tubulin-Different-Phenotype (%)", "setting": "Fibroblast; [4]", "result": "63% and 76%"},
      {"measurement": "Total Cell Count", "setting": "Fibroblast; [4]", "result": "132 and 116"},
      {"measurement": "Population Apoptotic (%)", "setting": "Fibroblast; [5]", "result": "84% and 60%"},
      {"measurement": "Population Fragmented Nuclei (%)", "setting": "Fibroblast; [5]", "result": "18% and 31%"},
      {"measurement": "Population Healthy Nuclei (%)", "setting": "Fibroblast; [5]", "result": "71% and 52%"},
      {"measurement": "Population Hoechst High Intensity Objects (%)", "setting": "Fibroblast; [5]", "result": 5, "unit": "%"},
      {"measurement": "Population Membrane Permeable-Phenotype (%)", "setting": "Fibroblast; [5]", "result": "1% and 5%"},
      {"measurement": "Population Mitochondria Different-Phenotype (%)", "setting": "Fibroblast; [5]", "result": "12% and 5%"},
      {"measurement": "Population Mitotic Cells (%)", "setting": "Fibroblast; [5]", "result": "15% and 40%"},
      {"measurement": "Population Normal (%)", "setting": "Fibroblast; [5]", "result": 94, "unit": "%"},
      {"measurement": "Population Pyknosed Nuclei (%)", "setting": "Fibroblast; [5]", "result": "10% and 15%"},
      {"measurement": "Population Tubulin-Different-Phenotype (%)", "setting": "Fibroblast; [5]", "result": "34% and 56%"},
      {"measurement": "Total Cell Count", "setting": "Fibroblast; [5]", "result": "138 and 171"},
      {"measurement": "Population Apoptotic (%)", "setting": "Fibroblast; [6]", "result": "84% and 44%"},
      {"measurement": "Population Fragmented Nuclei (%)", "setting": "Fibroblast; [6]", "result": "18% and 50%"},
      {"measurement": "Population Healthy Nuclei (%)", "setting": "Fibroblast; [6]", "result": "63% and 41%"},
      {"measurement": "Population Membrane Permeable-Phenotype (%)", "setting": "Fibroblast; [6]", "result": "0% and 8%"},
      {"measurement": "Population Normal (%)", "setting": "Fibroblast; [6]", "result": "85% and 96%"},
      {"measurement": "Population Pyknosed Nuclei (%)", "setting": "Fibroblast; [6]", "result": "18% and 7%"},
      {"measurement": "Population Tubulin-Different-Phenotype (%)", "setting": "Fibroblast; [6]", "result": "65% and 67%"},
      {"measurement": "Total Cell Count", "setting": "Fibroblast; [6]", "result": 122},
      {"measurement": "Population Apoptotic (%)", "setting": "HEK-293T; [1]", "result": "24% and 42%"},
      {"measurement": "Population Fragmented Nuclei (%)", "setting": "HEK-293T; [1]", "result": "7% and 4%"},
      {"measurement": "Population Healthy Nuclei (%)", "setting": "HEK-293T; [1]", "result": "77% and 76%"},
      {"measurement": "Population Hoechst High Intensity Objects (%)", "setting": "HEK-293T; [1]", "result": "7% and 6%"},
      {"measurement": "Population Membrane Permeable-Phenotype (%)", "setting": "HEK-293T; [1]", "result": 0, "unit": "%"},
      {"measurement": "Population Mitochondria Different-Phenotype (%)", "setting": "HEK-293T; [1]", "result": "48% and 77%"},
      {"measurement": "Population Mitotic Cells (%)", "setting": "HEK-293T; [1]", "result": "75% and 57%"},
      {"measurement": "Population Normal (%)", "setting": "HEK-293T; [1]", "result": "92% and 93%"},
      {"measurement": "Population Pyknosed Nuclei (%)", "setting": "HEK-293T; [1]", "result": "14% and 19%"},
      {"measurement": "Population Tubulin-Different-Phenotype (%)", "setting": "HEK-293T; [1]", "result": "47% and 35%"},
      {"measurement": "Total Cell Count", "setting": "HEK-293T; [1]", "result": "434 and 300"},
      {"measurement": "Population Apoptotic (%)", "setting": "HEK-293T; [2]", "result": "62% and 58%"},
      {"measurement": "Population Fragmented Nuclei (%)", "setting": "HEK-293T; [2]", "result": "7% and 5%"},
      {"measurement": "Population Healthy Nuclei (%)", "setting": "HEK-293T; [2]", "result": 69, "unit": "%"},
      {"measurement": "Population Hoechst High Intensity Objects (%)", "setting": "HEK-293T; [2]", "result": "7% and 16%"},
      {"measurement": "Population Membrane Permeable-Phenotype (%)", "setting": "HEK-293T; [2]", "result": 0, "unit": "%"},
      {"measurement": "Population Mitochondria Different-Phenotype (%)", "setting": "HEK-293T; [2]", "result": "88% and 79%"},
      {"measurement": "Population Mitotic Cells (%)", "setting": "HEK-293T; [2]", "result": "37% and 41%"},
      {"measurement": "Population Normal (%)", "setting": "HEK-293T; [2]", "result": "92% and 83%"},
      {"measurement": "Population Pyknosed Nuclei (%)", "setting": "HEK-293T; [2]", "result": "23% and 25%"},
      {"measurement": "Population Tubulin-Different-Phenotype (%)", "setting": "HEK-293T; [2]", "result": "74% and 59%"},
      {"measurement": "Total Cell Count", "setting": "HEK-293T; [2]", "result": "333 and 231"},
      {"measurement": "Population Apoptotic (%)", "setting": "HEK-293T; [3]", "result": "19% and 34%"},
      {"measurement": "Population Fragmented Nuclei (%)", "setting": "HEK-293T; [3]", "result": "8% and 11%"},
      {"measurement": "Population Healthy Nuclei (%)", "setting": "HEK-293T; [3]", "result": "81% and 76%"},
      {"measurement": "Population Hoechst High Intensity Objects (%)", "setting": "HEK-293T; [3]", "result": "4% and 6%"},
      {"measurement": "Population Membrane Permeable-Phenotype (%)", "setting": "HEK-293T; [3]", "result": 0, "unit": "%"},
      {"measurement": "Population Mitochondria Different-Phenotype (%)", "setting": "HEK-293T; [3]", "result": "31% and 54%"},
      {"measurement": "Population Mitotic Cells (%)", "setting": "HEK-293T; [3]", "result": "80% and 65%"},
      {"measurement": "Population Normal (%)", "setting": "HEK-293T; [3]", "result": "95% and 93%"},
      {"measurement": "Population Pyknosed Nuclei (%)", "setting": "HEK-293T; [3]", "result": "9% and 11%"},
      {"measurement": "Population Tubulin-Different-Phenotype (%)", "setting": "HEK-293T; [3]", "result": "29% and 28%"},
      {"measurement": "Total Cell Count", "setting": "HEK-293T; [3]", "result": "563 and 387"},
      {"measurement": "Population Apoptotic (%)", "setting": "HEK-293T; [4]", "result": "45% and 66%"},
      {"measurement": "Population Fragmented Nuclei (%)", "setting": "HEK-293T; [4]", "result": 8, "unit": "%"}
    ]}
  ]
}
